pIC50: −log10 of the molar value. Active and inactive are the calls of the source. No cut-off for these calls is given here.

For experiment [1], the system named is SMMC-7721. In words: Antiproliferative activity against human SMMC-7721 cells assessed as reduction in cell viability at 2 uM by MTT assay. As to conditions: time 12-48 hrs, TDE = time-dependent effect. In kind it is functional, cell-based. An outline of the steps: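 Cells treated with 2.0 µM over a time course; viability read by MTT. HepG2, SMMC-7721 kept in DMEM, QGY-7703 in RPMI 1640, with 10% FBS at 37 °C and 5% CO2.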
(Tetrazolium dyes change colour on reduction, which living cells bring about.)

Experiment [2] deals with HepG2. In words: Induction of apoptosis in human HepG2 cells assessed as cleaved caspase-9 expression at 2 uM pretreated with ER stress inhibitor, 4-PBA for 2 hrs followed by incubation with compound for 12 hrs by Western blot analysis. Format: functional, cell-based. An outline of the steps: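 HepG2 cells grown to confluence were pretreated 2 h with 2 mM 3-MA (autophagy inhibitor) or 2 mM 4-PBA (ER stress inhibitor), then exposed to compound for 12 h. Proteins (40–80 µg, RIPA lysate) were resolved by SDS-PAGE and blotted for PARP, cleaved caspase-3/-9, Bcl-2 and Bax, with chemiluminescent detection.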
(In general: In western blotting, separated proteins are transferred to a membrane and probed.)

Experiment [3] concerns SMMC-7721. In words: Inhibition of colony formation in human SMMC-7721 cells at 2 uM incubated for 24 hrs measured after cell culturing for 15 days in normal medium by crystal violet staining based assay. As to conditions: time 16.0 day. In kind it is functional. An outline of the steps:
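500 HepG2, QGY-7703 or SMMC-7721 cells per well allowed to attach 24 h, exposed to DMSO or 2.0 µM for 24 h, then grown 15 days in plain medium. Colonies fixed 30 min in 4% paraformaldehyde, stained 15 min with 0.1% crystal violet, photographed and counted.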

The subject of experiment [4] is HepG2. Briefly: Induction of apoptosis in human HepG2 cells transfected with shRNA assessed as late apoptotic cells at 2 uM incubated for 12 hrs by Annexin V-FITC/PI staining based flow cytometry (reference value: 2.18%). In kind it is functional.
Experiment [5] relates to HepG2. Briefly: Antitumor activity against human HepG2 cells xenografted in BALB/c mouse assessed as induction of ER stress by measuring increase in TRB3 level in tumor tissue at 10 to 20 mg/kg/day, ip administered for 15 days by immunohistochemical analysis. In kind it is functional, organism-based. As to conditions: dose 10-20 mg/kg/day, time 15.0 day. In short, it runs like this: (§1)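 HepG2 cells (5×10^6) injected subcutaneously into flanks of 4-week-old male Balb/c nude mice. At about 100 mm³, 15 mice were randomized to vehicle, 10 or 20 mg/kg i.p. once daily for 15 days. Tumors were then excised for immunostaining of paraffin sections (5 μm) or for western blot.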

Experiment [6] has as its system L02. Briefly: Cytotoxicity against human L02 cells assessed as reduction in cell viability incubated for 48 hrs by MTT assay. In kind it is cell-based. As to conditions: L02, 48 h. In short, it runs like this: (§2)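 MTT assay after 48 h exposure at six concentrations, range chosen by cytotoxicity. Inhibition = (ODcontrol − ODtest)/ODcontrol × 100%; IC50 is the concentration halving OD versus untreated cells. Means ± SD of three independent determinations. HepG2 and SMMC-7721 grown in DMEM, QGY-7703 and LO2 in RPMI 1640, with 10% FBS at 37 °C.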

Experiment [7] deals with QGY-7703. In words: Induction of autophagy in human QGY-7703 cells assessed as increase in Beclin 1 expression measured after 12 hrs by Western blot analysis. Format: functional, cell-based. The note with it: dose 0.5-2 µM. In short, it runs like this:
(§3)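 HepG2, QGY-7703 and SMMC-7721 treated with graded concentrations for 12 h. Lysed in RIPA with inhibitors; 40-80 µg protein separated by SDS-PAGE, blotted to nitrocellulose, blocked 1 h in 5% milk, primary antibodies overnight (LC3, Beclin1, Bip, CHOP, TRB3), HRP secondaries, chemiluminescence.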

The test system of experiment [8] is HepG2. In words: Antitumor activity against human HepG2 cells xenografted in BALB/c mouse assessed as induction of ER stress by measuring increase in bip level in tumor tissue at 10 to 20 mg/kg/day, ip administered for 15 days by western blot analysis. In kind it is functional, organism-based. As to conditions: dose 10-20 mg/kg/day, time 15.0 day. In short, it runs like this:
as §1

The target of experiment [9] is Nuclear receptor subfamily 4immunitygroup A member 1 (Homo sapiens, UniProt P22736). Briefly: Modulation of Nur77 in human HepG2 cells assessed as induction of mitochondrial translocation at 2 uM incubated for 6 hrs by Mito-tracker based confocal microscopy. The note with it: Mitochondria, filed as modulator. An outline of the steps:
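HepG2 cells given 2.0 µM for 6 h, then stained with anti-Nur77 antibody plus Mito-tracker. Cells fixed in 4% paraformaldehyde for 20 min, permeabilized with 0.1% Triton X-100, blocked with 5% BSA. Anti-Nur77 (1:500) for 1 h, then FITC- or Cy3-conjugated anti-rabbit IgG for 1 h. Imaged by confocal microscopy.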

For experiment [10], the system named is SMMC-7721. Briefly: Antiproliferative activity against human SMMC-7721 cells assessed as reduction in cell viability incubated for 48 hrs by MTT assay. In kind it is functional, cell-based. As to conditions: SMMC-7721, 48 h. In short, it runs like this:
as §2

Experiment [11] deals with HepG2. In words: Induction of apoptosis in human HepG2 cells assessed as increase in PARP cleavage at 2 uM measured after 12 hrs by Western blot analysis.
Experiment [12] relates to HepG2. Briefly: Antitumor activity against human HepG2 cells xenografted in BALB/c mouse assessed as tumor growth inhibition at 20 mg/kg/day, ip administered for 15 days. Format: functional. The note with it: 360 h, time 15 day. An outline of the steps: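 Subcutaneous flank xenograft of 5×10^6 HepG2 cells in 4-week-old male Balb/c nude mice. At about 100 mm³, 15 mice were randomized into three groups: vehicle, 10 or 20 mg/kg i.p. daily for 15 days. Tumor size was measured every day, and tumors were excised and weighed at the end.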

In experiment [13] the test system is HepG2. In words: Induction of apoptosis in human HepG2 cells assessed as necrotic cells at 1 uM incubated for 12 hrs by Annexin V-FITC/PI staining based flow cytometry (reference value: 0.068%). Format: functional. For orientation: A flow cytometer gives signals particle by particle.
The test system of experiment [14] is HepG2. Briefly: Induction of apoptosis in human HepG2 cells transfected with shRNA assessed as early apoptotic cells at 2 uM incubated for 12 hrs by Annexin V-FITC/PI staining based flow cytometry (reference value: 5.09%). Format: functional.
In experiment [15] the test system is HepG2. In words: Antitumor activity against human HepG2 cells xenografted in BALB/c mouse assessed as induction of autophagy by measuring increase in LC3-II level in tumor tissue at 10 to 20 mg/kg/day, ip administered for 15 days by western blot analysis. In kind it is functional, organism-based. As to conditions: dose 10-20 mg/kg/day, time 15.0 day. An outline of the steps: as §1

In experiment [16] the test system is HepG2. In words: Induction of autophagy in human HepG2 cells assessed as increase in LC3-II expression at 2 uM measured after 4 to 6 hrs by Western blot analysis. In kind it is functional, cell-based. The note with it: time 4-6 hrs. In short, it runs like this:
(§4)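 HepG2 exposed to 2.0 µM over a time course; Nur77, Bip, p-EIF2a, TRB3 and LC3 levels followed by Western blot of RIPA lysates.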

In experiment [17] the test system is HepG2. In words: Induction of autophagy in human HepG2 cells assessed as increase in GFP-LC3 puncta formation at 2 uM after 6 hrs by fluorescence microscopic method. Format: functional, cell-based. In short, it runs like this:
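HepG2, or HepG2 and shNur77 HepG2, transfected with GFP-LC3, then given vehicle or 2.0 µM for 6 h; GFP-LC3 puncta visualised by fluorescence microscopy alongside phase-contrast images.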

The subject of experiment [18] is HepG2. Briefly: Induction of endoplasmic reticulum stress in human HepG2 cells assessed as increase in TRB3 expression at 2 uM measured after 1 to 4 hrs by Western blot analysis. In kind it is functional, cell-based. As to conditions: time 1-4 hrs. In short, it runs like this: as §4
The subject of experiment [19] is QGY-7703. Briefly: Induction of endoplasmic reticulum stress in human QGY-7703 cells assessed as increase in TRB3 protein expression incubated for 12 hrs by Western blot analysis. As to conditions: dose 0.5-2 µM. Format: functional, cell-based. An outline of the steps:
as §3

Nuclear receptor subfamily 4immunitygroup A member 1, sequence (P22736 whole entry): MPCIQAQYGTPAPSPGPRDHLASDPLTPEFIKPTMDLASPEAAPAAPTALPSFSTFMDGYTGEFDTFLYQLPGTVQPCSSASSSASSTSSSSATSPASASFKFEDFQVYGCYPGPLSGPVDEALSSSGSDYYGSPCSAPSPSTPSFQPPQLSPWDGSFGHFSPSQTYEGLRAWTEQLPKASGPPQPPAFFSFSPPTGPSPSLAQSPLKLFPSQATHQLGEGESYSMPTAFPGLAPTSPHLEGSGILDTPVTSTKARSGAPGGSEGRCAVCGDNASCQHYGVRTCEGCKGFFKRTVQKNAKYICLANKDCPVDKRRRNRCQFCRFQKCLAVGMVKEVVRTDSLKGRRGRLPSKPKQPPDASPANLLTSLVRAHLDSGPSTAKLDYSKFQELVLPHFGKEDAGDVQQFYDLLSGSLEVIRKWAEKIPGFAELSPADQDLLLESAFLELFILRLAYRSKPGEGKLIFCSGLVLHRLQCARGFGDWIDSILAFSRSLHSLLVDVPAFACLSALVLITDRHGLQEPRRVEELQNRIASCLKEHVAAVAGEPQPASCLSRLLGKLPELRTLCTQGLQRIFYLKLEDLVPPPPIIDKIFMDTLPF

In the case of `COc1cccc2c(Nc3ccc4[nH]c(C(=O)N/N=C/c5ccc(SC)cc5)cc4c3)cc(C)nc12`, the Activity entry in experiment [1] is “Tde”; in [4], 23%; in experiment [7], “Dose-dependent effect”; in experiment [13], 0.41%; in [14] it was 16.2%; in experiment [19] it was “Dose-dependent effect”. In addition, the result in experiment [2] was inactive. In addition, the inhibition entry in [3] is “Active”. For the same molecule, the outcome in experiment [5], in experiment [8], in experiment [9], in [11], in experiment [15] and in [16] was Active. Besides, the outcome in [17] and in experiment [18] was Active. The pIC50 (as a rule, the IC50 on a negative log10 scale, so that one unit is a factor of ten) in [6] was < 4.70; in experiment [10] it was 5.85. In addition, the inhibition in vivo (usually the percentage by which the read-out fell short of the control) at 20 mg/kg/day in experiment [12] was 62.4%.

The values are drawn from ChEMBL document CHEMBL4765399, “Design, synthesis, and biological evaluation of 5-((8-methoxy-2-methylquinolin-4-yl)amino)-1H-indole-2-carbohydrazide derivatives as novel Nur77 modulators” (Eur J Med Chem, 2020).
